OX1R antag-1: OX1R (human) antagonism | OX1R-expressing cells, FRET antagonist read-out | 330,000 compounds, 1.8% hits | inhibition, % at 6.6 µM | O43613; in the data active means inhibition mostly above about 38%, no sharp cut-off; inactive means mostly below about 40%;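 further: 0% = agonist challenge alone and 100% = reference antagonist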
CHO parental Ca: counter-screen for OX1R antagonists: effect in parental CHO cells. inhibition, % at 5.6 µM. parental CHO-K1, ATP-induced calcium, Fluo-8 fluorescence. AID 463079. 330,000 compounds, 0.63% hits;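 active means inhibition above that plate's mean sample inhibition plus 3 SD, cut at about 26% in these data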;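 further: 0% = ATP-challenged DMSO wells and 100% = DMSO wells without ATP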
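Assay system: untransfected parental CHO cell line. Also added: ATP agonist challenge. Dosing: one dose, 5.6 µM nominal. Measured by: Fluo-8 fluorescence. Read-out: % inhibition. Benchmarks: ATP wells versus no-ATP DMSO wells. Repeats: no replicates.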
OX1R antag-2: human HCRTR1 antagonism; O43613; CHO/OX1R cells, Fluo-8 calcium fluorescence, orexin A; inhibition, % at 5 µM; 330,000 compounds, 0.43% hits; AID 434989;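 active means inhibition above its plate's threshold, mean inhibition of all tested compounds on the plate plus 3 SD, cut at about 37% in these data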;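 further: 0% = orexin A challenge wells and 100% = SB-334867-A antagonist wells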
GPR7 antagonist: human neuropeptides B/W receptor 1 antagonism; P48145; inhibition, % at 4.4 µM; AID 1861; GPR7-expressing cells, fluorescence antagonist assay; 290,000 compounds, 1.1% hits; in the data active means inhibition above about 16%, passing the limit was not always enough;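 further: cells stimulated with the agonist NPW; 0% = agonist with vehicle and 100% = vehicle without agonist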
Target sequence (P48145 whole entry, looked up): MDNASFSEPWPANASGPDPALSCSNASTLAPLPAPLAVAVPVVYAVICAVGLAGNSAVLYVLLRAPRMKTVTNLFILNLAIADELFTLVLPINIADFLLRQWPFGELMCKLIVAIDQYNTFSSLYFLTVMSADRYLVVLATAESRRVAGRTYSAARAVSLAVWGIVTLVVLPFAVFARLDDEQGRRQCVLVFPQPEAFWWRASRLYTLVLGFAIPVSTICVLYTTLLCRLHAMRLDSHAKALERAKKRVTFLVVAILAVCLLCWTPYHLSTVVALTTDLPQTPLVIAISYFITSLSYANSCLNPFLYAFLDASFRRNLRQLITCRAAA
TAAR1 ag: agonists of human TAAR1; CHO RD-HGA16 TAAR1, Fluo-8 calcium fluorescence; vehicle wells 0%, saturating PEA agonist 100%; activation, % at 3 µM; 360,000 compounds, 0.99% hits; AID 624467;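 active means activation above the mean activation of all test compounds in the run plus 3 SD, cut at about 38% in these data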
Target sequence (Q96RJ0 whole entry, looked up): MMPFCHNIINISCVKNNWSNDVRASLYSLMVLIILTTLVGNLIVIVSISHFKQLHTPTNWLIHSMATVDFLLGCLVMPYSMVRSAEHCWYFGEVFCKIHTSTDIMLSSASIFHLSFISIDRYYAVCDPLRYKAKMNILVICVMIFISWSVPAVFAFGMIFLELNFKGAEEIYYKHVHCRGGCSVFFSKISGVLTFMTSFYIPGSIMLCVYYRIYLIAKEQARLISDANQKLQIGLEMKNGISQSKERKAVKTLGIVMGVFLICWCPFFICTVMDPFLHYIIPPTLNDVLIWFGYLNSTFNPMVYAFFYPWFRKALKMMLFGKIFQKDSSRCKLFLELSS
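System: CHO RD-HGA16 cells carrying human TAAR1 plus Gα16; Incubation: 17-24 h seeding, 75 min 37 °C dye, 30 min RT; Measured by: Fluo-8 fluorescence, 5 s baseline then 140 s kinetic read; Control set: DMSO and PEA EC100; Replication: single well for each compound.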
TAAR1 antagonist: human TAAR1 antagonism; Q96RJ0; CHO RD-HGA16 TAAR1, Fluo-8 calcium fluorescence, antagonist; inhibition, % at 3 µM; 360,000 compounds, 1.5% hits; AID 624466;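 active means inhibition above a per-plate cutoff, the mean inhibition of test compounds on that plate plus 3 SD, cut at about 49% in these data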;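 further: 0% = DMSO plus EC80 beta-PEA response and 100% = DMSO alone without agonist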
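Assay system: RD-HGA16 CHO cells with stable hTAAR1 and Gα16 / Reagent: EC80 β-phenethylamine stimulus / Doses: 3 µM, single point / Timing: dye loading 75 min at 37 °C, then 30 min room temperature / Measured by: Fluo-8 intracellular calcium dye fluorescence, real-time kinetic reads / Controls: vehicle wells and EC80 agonist wells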
GPR7 antag cf: human GPR7 antagonism, confirmation assay | AID 1952 | GPR7-expressing cells, calcium fluorescence antagonist mode | shares compounds with GPR7 antagonist | 2,400 compounds, 52% hits | inhibition, % at 4.4 µM; in the data active means inhibition above about 24%;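 further: stimulated with the GPR7 agonist NPW; 0% = agonist plus vehicle and 100% = vehicle alone without agonist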
MCHR1 antag: counter-screen for GPR7 antagonists: antagonists of human MCHR1; shares compounds with GPR7 antagonist; AID 2148; inhibition, % at 4.4 µM; 2,400 compounds, 62% hits; MCHR1-expressing cells, fluorescence antagonist assay; in the data active means inhibition above about 22%;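 further: 0% = vehicle with agonist and 100% = vehicle without agonist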
Active calls of the source: *; . = not tested or not shown. Only some compounds are listed: those with a hit (about 4.6% of all), similar ones and a draw of the others.

SMILES | OX1R antag-1 | CHO parental Ca | OX1R antag-2 | GPR7 antagonist | TAAR1 ag | TAAR1 antagonist | GPR7 antag cf | MCHR1 antag
CC1CC(C)CN(C(=O)c2ccc3c(c2NCCO)C(=O)c2ccccc2C3=O)C1 (centres undefined) | 19.3 | -19.4 | -33.6 | -2.9 | 36.1 | 39.4 | . | .
CC(=O)Oc1ccc(C(c2ccc(OC(C)=O)cc2)c2ccccn2)cc1 | 4.5 | 1.4 | -0.7 | 66.3* | 0.9 | -11.2 | 76.2* | 46.6*
Cc1ccc(S(=O)(=O)N2CCCc3nc(-c4ccc(F)cc4)ccc32)cc1 | . | . | . | . | 0.9 | -37.6 | . | .
Cc1cccc2cc(C3CC(c4ccco4)=NN3S(C)(=O)=O)c(Cl)nc12 (centres undefined) | 10.0 | -16.6 | -5.9 | 21.9* | 2.0 | -3.5 | 2.4 | 11.5
COc1ccc2c(c1OC)C(=O)N(c1ccc(C)cc1)C2 | 14.2 | -9.5 | -10.2 | 23.4* | 0.2 | -14.7 | 9.0 | 2.0
CCOC(=O)c1cc(-c2ccc(OC)cc2F)nc2c1c(C)nn2CCC#N | 10.2 | -26.3 | -20.6 | 29.4* | 15.3 | 17.4 | 33.2* | 22.7*
O=C(c1ccccc1F)N1CCN(c2cccc(C(F)(F)F)c2)CC1 | 2.8 | -18.2 | -35.2 | 22.7* | 2.9 | 2.7 | 9.8 | 6.9
NC(Cc1ccc(C(F)(F)F)cc1)c1csc(NC(=O)NCCc2ccccc2)n1 (centres undefined) | . | . | . | . | 32.2 | -2.8 | . | .
COC(=O)CCN1CCSCCS1(=O)=O | . | . | . | . | 1.2 | -11.7 | . | .
CCOC(=O)c1cnc(-n2nc(C)cc2C)nc1NC1CCCCC1 | 15.2 | 70.6* | 73.9* | 27.9* | 30.7 | 23.3 | 77.1* | 73.2*
Cc1ccccc1S(=O)(=O)N1CCCc2nc(-c3ccc(Br)cc3)ccc21 | . | . | . | . | 0.0 | -32.6 | . | .
COc1ccc2[nH]c3c(=O)n(N)c(=O)[nH]c3c2c1 | . | . | . | -5.4 | 4.0 | -0.5 | . | .
O=C(N[C@H](C(=O)N1CCC[C@H]1C(=O)NCc1ccccc1)c1ccccc1)c1ccc(Cl)cc1Cl | . | . | . | . | 0.1 | 4.9 | . | .
COc1cccc(-c2noc(-c3ccc4c(c3)OCO4)n2)c1 | 3.4 | -5.3 | -1.5 | -1.8 | 2.4 | 5.6 | . | .
CCN(CCNC(=O)CN(C)S(=O)(=O)c1cccc2nsnc12)c1ccccc1 | 16.4 | -26.5 | -15.9 | 2.6 | 14.6 | 23.9 | . | .
COc1cccc2cc(C(=O)OC3CCN(C)CC3)c(=O)oc12 | 40.2 | -14.2 | -30.4 | -4.0 | 0.8 | 21.8 | . | .
COC(=O)[C@@H](NC(=O)c1ccc2c(c1)S(=O)(=O)c1ccccc1C2=O)C(C)C | 72.6* | -8.3 | -40.8 | 21.6* | 2.0 | 15.1 | -3.2 | 5.6
COc1ccc(C2CC2/C(=N/O)c2ccccn2)cc1 (centres undefined) | 21.9 | -13.6 | 6.8 | 28.3* | -1.4 | 25.8 | 26.2* | 17.5
O=C(CCNS(=O)(=O)c1ccc(Br)s1)Nc1ccc(Cl)cc1 | 1.4 | -6.0 | -12.6 | 32.0* | 11.8 | 21.5 | 31.9* | 29.5*
COc1ccccc1CC(=O)N1CCN(c2cccc(C(F)(F)F)c2)CC1 | 12.4 | -1.4 | -1.7 | 26.4* | 2.7 | -3.6 | 37.9* | 37.9*
O=C(Nc1ccccc1)Nc1ccc(Br)c(Cl)c1 | 54.7 | 28.8* | 12.6 | 28.9* | 23.3 | 39.6 | 49.5* | 56.6*
CC(C)(C)c1cc(C(=O)Nc2ccc(F)cc2)n(Cc2ccc(F)cc2)n1 | 54.6 | 0.7 | -2.4 | 22.7* | 2.1 | 64.8* | 2.5 | 56.2*
Cn1c2ccccc2c(=O)c2ccc(C#Cc3ccc(N)cc3)cc21 | 31.4 | 0.2 | 0.2 | -3.5 | 3.6 | 38.0 | . | .
CC(C)[C@H](NC(=O)[C@@H](N)Cc1ccccc1)C(=O)N1CCC2CCN(Cc3ccccc3)CC21 (some centres undefined) | . | . | . | . | -0.9 | 2.6 | . | .
CCOC(=O)C1=C(c2ccccc2)NC(=O)NC1c1ccc(O)c(Cl)c1 (centres undefined) | 7.6 | -3.5 | 9.3 | 74.6* | 0.8 | 40.6 | 66.1* | 49.0*
SMILES | OX1R antag-1 | CHO parental Ca | OX1R antag-2 | GPR7 antagonist | TAAR1 ag | TAAR1 antagonist | GPR7 antag cf | MCHR1 antag
COc1cccc(N=Cc2c(O)c3ccccc3oc2=O)c1 | 8.0 | -14.4 | -30.0 | 28.5* | 1.3 | 16.8 | -3.9 | 30.6*
Cc1cc2nc(NC(=O)C3(C)CCN(C)C3)[nH]c2cc1C (centres undefined) | . | . | . | . | 1.6 | -17.1 | . | .
CN(C)c1ccc(/C=C(\C#N)c2ccccn2)cc1 | 24.0 | -10.3 | -17.6 | 30.0* | 1.8 | 12.0 | 8.8 | 47.2*
COc1ccc([N+](=O)[O-])cc1N(CC(O)CN(CC(C)C)CC(C)C)S(=O)(=O)c1ccccc1 (centres undefined) | 4.6 | -39.1 | -26.5 | 34.3* | -0.3 | -2.2 | 45.1* | 54.5*
CC(=O)c1cccc(NC(=O)C(=O)Nc2cccc3ccccc23)c1 | 29.2 | -17.5 | -14.6 | -2.2 | 3.3 | 1.7 | . | .
O=C(Nc1ccc(N2CCN(c3ncccc3C(F)(F)F)CC2)nc1)c1cccs1 | 21.7 | 17.4 | 8.3 | 21.3* | 22.0 | 75.4* | 35.3* | 80.5*
OCc1ccccc1N=c1ssnc1Cl | 12.1 | -23.4 | 4.1 | 31.1* | . | . | 3.6 | 17.5
CCOc1cc(NC(=S)NCCOC)c(OCC)cc1NC(=O)c1cccs1 | 18.5 | -18.4 | -23.5 | -7.3 | 9.6 | -5.3 | . | .
CCCN(CCC)c1nc(Cl)nc(NCc2ccco2)n1 | 18.5 | -22.3 | -43.6 | 21.2* | 18.5 | -9.4 | -13.4 | 7.4
CS(=O)(=O)c1ccc(OCCCN2CCC(C(O)(c3ccccc3)c3ccccc3)CC2)cc1 | . | . | . | . | 14.2 | 21.9 | . | .
O=C(/C=C/c1cccc(F)c1)c1ccc(N2CCOCC2)cc1 | 10.9 | 0.3 | -15.7 | -3.9 | 1.8 | 15.1 | . | .
CC(=O)c1ccc(S(=O)(=O)N2CCN(c3ccccc3F)CC2)cc1 | 16.9 | 6.8 | -12.8 | 25.4* | 3.0 | -10.7 | 25.2* | 23.3*
Cc1ccc(CNS(=O)(=O)c2ccc(C)s2)cc1 | 24.7 | 2.9 | 0.1 | 27.9* | -1.9 | 16.3 | 11.9 | 4.3
CCOc1ccc(S(=O)(=O)N2CCN(Cc3ccccc3)CC2)cc1 | 2.0 | 1.6 | -17.0 | 27.6* | 10.9 | 2.4 | 19.6 | 27.8*
Cc1cccc(C(=O)Nc2ccc(C(=O)/C=C/c3ccncc3)cc2)c1 | 17.0 | 1.8 | 4.9 | 46.5* | 18.3 | 60.2* | 73.5* | 103.8*
CCOC(Cn1ccc(=O)[nH]c1=O)OCC | 4.8 | 0.7 | -6.0 | 27.2* | 1.5 | -10.4 | 0.3 | 13.6

Bioassay records as filed in PubChem.
